According to ChEMBL document CHEMBL1137851, “2-Substituted benzoxazinone analogues as anti-human coronavirus (anti-HCoV) and ICAM-1 expression inhibition agents” (Bioorg Med Chem Lett, 2004):
In brackets after ≈: the same amount, converted by molar mass. Numbered stars: 1 amine (or outer) side, 2 acyl side, 3 side chain; on linkers, the order of the positions; unused ones are H or OH. Bridge positions count the residues as written; N and C are the ends. Square brackets hold non-standard residues; d marks the D form. Peptide text beside a SMILES is read from it. I, II: the chains in the order shown. Actinocin(1to9) = Cc1c2oc3c(C)ccc(C(=O)[*:2])c3nc-2c(C(=O)[*:1])c(N)c1=O; NMeV = CN[C@H](C(=O)O)C(C)C; Sar = CNCC(=O)O

Tested on: not listed separately; call rule not given here
Test: Effective dose for inhibition of intercellular adhesion molecule 1 (ICAM 1) expression
Format: functional

Question: For `COc1cccc2c(=O)oc(-c3ccc(Cl)cc3)nc12`, which ED50 is on record?
Answer: 0.5 µg/mL (≈ 1.74 µM)

Question: For `COc1cccc2c(=O)oc(-c3ccc(Br)cc3)nc12`, which ED50 is on record?
Answer: 1 µg/mL (≈ 3.01 µM)

Tested on: MRC5
Test: inhibitory concentration against anti-human coronavirus (HCoV) was determined in MRC-5 cells (human fibroblasts); Inactive
Format: functional, cell-based
Summary of the method: (§1)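 MRC-5 human fibroblasts (1.0×10^5 cells/mL in 3% FBS-DMEM) seeded and held 24 h at 37 °C, then infected with HCoV strain 229E at 20 TCID₅₀/well for 2 h at 37 °C. Compound added afterwards at various concentrations, in triplicate. Cell viability read by XTT after 4 days at 37 °C. Actinomycin D served as positive control.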

Question: With `O=c1oc(-c2ccccc2Cl)nc2c1ccc1ccccc12` as the molecule, how does the IC50 read?
Answer: Not Active

Question: For `COc1cccc2c(=O)oc(-c3ccccc3Br)nc12`, which IC50 is on record?
Answer: Not Active

Question: With `O=c1oc(-c2ccccc2F)nc2c1ccc1ccccc12` as the molecule, how does the IC50 read?
Answer: Not Active

Question: Which IC50 does the source give for `O=c1oc(-c2ccccc2Br)nc2c1ccc1ccccc12` here?
Answer: Not Active

Tested on: MRC5
Test: inhibitory concentration against anti-human coronavirus (HCoV) was determined in MRC-5 cells (human fibroblasts)
Format: functional, cell-based
Summary of the method: as §1

Question: With `COc1cccc2c(=O)oc(-c3ccccc3)nc12` as the molecule, how does the IC50 read?
Answer: 6.83 µg/mL (≈ 27 µM)

Question: For `COc1cccc2c(=O)oc(-c3ccccc3F)nc12`, which IC50 is on record?
Answer: 1.92 µg/mL (≈ 7.08 µM)

Question: For `COc1cccc2c(=O)oc(-c3ccc(Cl)cc3)nc12`, which IC50 is on record?
Answer: 7.59 µg/mL (≈ 26.4 µM)

Question: For `COc1cccc2c(=O)oc(-c3ccc(Br)cc3)nc12`, which IC50 is on record?
Answer: 6.08 µg/mL (≈ 18.3 µM)

Question: With `Cc1c2oc3c(C)ccc(C(=O)N[C@@H]4C(=O)N[C@H](C(C)C)C(=O)N5CCC[C@H]5C(=O)N(C)CC(=O)N(C)[C@@H](C(C)C)C(=O)O[C@@H]4C)c3nc-2c(C(=O)N[C@@H]2C(=O)N[C@H](C(C)C)C(=O)N3CCC[C@H]3C(=O)N(C)CC(=O)N(C)[C@@H](C(C)C)C(=O)O[C@@H]2C)c(N)c1=O` [DACTINOMYCIN] (I: T[dV]P[Sar][NMeV] / II: T[dV]P[Sar][NMeV]; ester I:1-I:C, II:1-II:C; linker I:N-II:N via Actinocin(1to9)) as the molecule, how does the IC50 read?
Answer: 0.02 µg/mL (≈ 0.0159 µM)

Question: With `COc1cccc2c(=O)oc(-c3ccccc3Cl)nc12` as the molecule, how does the IC50 read?
Answer: 5.79 µg/mL (≈ 20.1 µM)

Question: Which IC50 does the source give for `COc1cccc2c(=O)oc(-c3cccc(Cl)c3)nc12` here?
Answer: 5.06 µg/mL (≈ 17.6 µM)
